Published values gathered from unrelated publications.
Lines come from different studies, so protocols differ.
Tmem97: Sigma intracellular receptor 2 (Tmem97, Rattus norvegicus, UniProt Q5U3Y7)
SIK1: Serine/threonine-protein kinase SIK1 (SIK1, Homo sapiens, UniProt P57059)
Trypanothione synthetase: Trypanothione synthetase (Trypanosoma cruzi, UniProt Q9GT49)
MTNR1A: Melatonin receptor type 1A (MTNR1A, Homo sapiens, UniProt P48039)
dxs: 1-deoxy-D-xylulose-5-phosphate synthase (dxs, Deinococcus radiodurans, UniProt Q9RUB5)
BDKRB2: B2 bradykinin receptor (BDKRB2, Homo sapiens, UniProt P30411)
EAPA: Endothiapepsin (EAPA, Cryphonectria parasitica, UniProt P11838)
TACR1: Substance-P receptor (TACR1, Homo sapiens, UniProt P25103)
HTR2C: 5-hydroxytryptamine receptor 2C (HTR2C, Homo sapiens, UniProt P28335)

N#Cc1cc(Cn2c(N3CCCC3)nc3ccccc32)ccc1F  inhibition (Tmem97; ligand displacement; 10 µM): 88.9%
CNC(=O)c1cc(Oc2ccc(NC(=O)Nc3ccc(Cl)c(C(F)(F)F)c3)cc2)ccn1  inhibition (SIK1; enzyme activity, inhibitor; 10 µM): 3%
O=C(c1ccc(OCCN2CCCCC2)cc1)c1c(-c2ccc(O)cc2)sc2cc(O)ccc12  inhibition (Trypanothione synthetase; enzyme activity, inhibitor, absorbance; 25 µM): 24.5%
CN(Cc1ccc(NC(=O)C2=Cc3cc(-c4ccc(OCCCCCCCF)cc4)ccc3CCC2)cc1)C1CCOCC1  inhibition (Tmem97; ligand displacement, radioligand; 10 µM): 17%
CCCNc1nc2ccccc2n1Cc1ccc(Cl)cc1  inhibition (Tmem97; ligand displacement; 10 µM): 54%
CCN(Cc1ccccc1C(F)(F)F)C(=O)C1CCN(S(=O)(=O)c2ccc3[nH]ncc3c2)CC1  inhibition (MTNR1A; ligand displacement, radioligand; 10 µM): 34%
Cc1ccc(Nc2nccc(N(C)c3ccc4c(C)n(C)nc4c3)n2)cc1S(N)(=O)=O  inhibition (SIK1; enzyme activity, inhibitor; 10 µM): 69%
COc1cc2c(cc1OC)CN(C(C)CCc1ccc(O)cc1)CC2 (stereo not drawn)  inhibition (Tmem97; ligand displacement, radioligand; 0.1 µM): 94%
O=C(COc1ccc(Cl)cc1Cl)N/N=C/c1c[nH]c2ccccc12  inhibition (dxs; enzyme activity, inhibitor; 200 µM): 45.3%
CC(C)(C)NC(=O)CN1C(=O)Cc2c([nH]c3ccc(Br)cc23)-c2ccc(Cl)cc21  inhibition (Trypanothione synthetase; enzyme activity, inhibitor, absorbance; 30 µM): 5.8%
Oc1cccc(Nc2nc(-c3ccc(F)cc3F)cs2)c1  inhibition (BDKRB2; cell-free assay; 10 µM): -68.7%
NNC(COCc1ccccc1)c1nnnn1CCc1ccc(O)cc1 (stereo not drawn)  inhibition (EAPA; enzyme activity, inhibitor; 200 µM): 91.5%
O=C(CN1C(=O)Cc2c([nH]c3ccc(Br)cc23)-c2ccc(Cl)cc21)NCCN1CCCCC1  inhibition (Trypanothione synthetase; enzyme activity, inhibitor, absorbance; 30 µM): 21.4%
CNC(=O)[C@@]12C[C@@H]1[C@@H](n1cnc3c(NC)nc(C#Cc4ccc(Cl)s4)nc31)[C@H](O)[C@@H]2O  inhibition (Tmem97; ligand displacement, radioligand; 10 µM): 60 to 70%
O=C(c1ccc(Cl)cc1)N(Cc1ccccc1)C1CCCCC1  inhibition (TACR1; cell-free assay; 10 µM): 15.1%
O=C1N=C(N2CCCCN2)S/C1=C\c1ccc(F)cc1O  inhibition (MTNR1A; ligand displacement, radioligand; 10 µM): < 10%
CN(C)C1CCN(CC#Cc2nn(C3CCCC3)c3nc(NCc4ccccc4)ncc23)C1 (stereo not drawn)  inhibition (Rho-associated protein kinase 1 (ROCK1, Homo sapiens, UniProt Q13464); enzyme activity, inhibitor, FRET; 10 µM): -4%
NNC(COCc1ccccc1)c1nnnn1Cc1ccc2c(c1)OCO2 (stereo not drawn)  inhibition (EAPA; enzyme activity, inhibitor; 200 µM): 48.3%
CCN(CC)C(=O)CN1C(=O)Cc2c([nH]c3ccc(Br)cc23)-c2ccc(Cl)cc21  inhibition (Trypanothione synthetase; enzyme activity, inhibitor, absorbance; 30 µM): 7.8%
Ic1cccc2cnccc12  inhibition (NMNAT1 (Homo sapiens, UniProt Q9HAN9); enzyme activity, inhibitor; 10 µM): -3%
CCC(C)C(NN)c1nnnn1CC(c1ccccc1)c1ccccc1 (stereo not drawn)  inhibition (EAPA; enzyme activity, inhibitor; 200 µM): 40.3%
COc1cc(NC(C)=O)c(Cl)cc1C(=O)Nc1nccs1  inhibition (BDKRB2; cell-free assay; 10 µM): -21.3%
O=C(CN1C(=O)Cc2c([nH]c3ccc(Br)cc23)-c2ccc(Cl)cc21)N1CCN(c2ncccn2)CC1  inhibition (Trypanothione synthetase; enzyme activity, inhibitor, absorbance; 30 µM): 40.6%
CCN(CC)c1ccc(C2Nc3ccc(C(=O)c4ccccc4)cc3NC3=C2C(=O)CC(C)(C)C3)cc1 (stereo not drawn)  inhibition (HTR2C; ligand displacement, radioligand; 10 µM): 5%
CCN(CC)CCNC(=O)CN1C(=O)Cc2c([nH]c3ccc(Br)cc23)-c2ccc(Cl)cc21  inhibition (Trypanothione synthetase; enzyme activity, inhibitor, absorbance; 30 µM): 17.1%
NNC(c1nnnn1CC(c1ccccc1)c1ccccc1)C1CCCCC1 (stereo not drawn)  inhibition (EAPA; enzyme activity, inhibitor; 200 µM): 71.3%
FC(F)(F)c1ccc(-c2nnc(-c3cc4c(s3)CCCC4)o2)cn1  inhibition (dxs; enzyme activity, inhibitor; 120 µM): 0%
CCCCCC(NN)c1nnnn1Cc1ccc2c(c1)OCO2 (stereo not drawn)  inhibition (EAPA; enzyme activity, inhibitor; 200 µM): 32.8%
CCNC(=O)CN1C(=O)Cc2c([nH]c3ccc(Br)cc23)-c2ccc(Cl)cc21  inhibition (Trypanothione synthetase; enzyme activity, inhibitor, absorbance; 30 µM): 41.4%
O=C(c1ccc(F)cc1)N(Cc1ccccc1)C1CCCCC1  inhibition (B1 bradykinin receptor (BDKRB1, Homo sapiens, UniProt P46663); cell-free assay; 10 µM): -7%
O=C(O)c1ccc(C(=O)O)nc1  inhibition (Stromelysin-1 (MMP3, Homo sapiens, UniProt P08254); enzyme activity, inhibitor; 1 mM, pH 6): > 80%
NNC(CCc1ccccc1)c1nnnn1CC(=O)NCc1cccs1 (stereo not drawn)  inhibition (EAPA; enzyme activity, inhibitor; 200 µM): 39.1%
COC(=O)CN1C(=O)Cc2c([nH]c3ccc(Br)cc23)-c2ccc(Cl)cc21  inhibition (Trypanothione synthetase; enzyme activity, inhibitor, absorbance; 30 µM): 37.4%
O=C(Nc1ccc(S(=O)(=O)N2CCC(Cl)CC2)cc1)c1ccc([N+](=O)[O-])o1  inhibition (TACR1; ligand displacement, radioligand; 10 µM): 3%
O=C(CN1C(=O)Cc2c([nH]c3ccc(Br)cc23)-c2ccc(Cl)cc21)NCCN1CCNCC1  inhibition (Trypanothione synthetase; enzyme activity, inhibitor, absorbance; 30 µM): 7.9%
C#CCOCCOCCOc1ccc2c3c1C1CCCC1N3CCNC2 (racemic)  inhibition (HTR2C; ligand displacement, radioligand; 10 µM): 100%
